ChEMBL document CHEMBL1255544, “Synthesis and evaluation of novel chloropyrrole molecules designed by molecular hybridization of common pharmacophores as potential antimicrobial agents” (2010)
≈ marks a conversion by molar mass, not a printed value. Calls of active or inactive are those of the source. The rule behind the calls is not given here.

Columns and labels:
Escherichia coli [1] = experiment: Antimicrobial activity against Escherichia coli ATCC […] after 24 hrs by disk diffusion method; format: functional
Summary of the method: (§1)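 Zone of inhibition by disc diffusion against E. coli ATCC-25922, S. aureus ATCC-25923, P. aeruginosa ATCC-27853 and recultured Klebsiella pneumoniae.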

Staphylococcus aureus [2] = experiment: Antimicrobial activity against Staphylococcus aureus ATCC 25923 after 24 hrs by disk diffusion method; format: functional; summary of the method: as §1
Candida albicans [3] = experiment: Antimicrobial activity against Candida albicans after 48 hrs by agar dilution method; format: functional
Summary of the method: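 Candida albicans tested by agar dilution, with compounds in DMSO.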

Escherichia coli [4] = experiment: Antimicrobial activity against Escherichia coli ATCC […] after 24 hrs by broth dilution method; format: functional
Summary of the method: (§2)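 MIC by broth dilution: the lowest concentration (highest dilution) that arrested bacterial or fungal growth. Strains were E. coli ATCC-25922, S. aureus ATCC-25923, P. aeruginosa ATCC-27853 and C. albicans.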

Staphylococcus aureus [5] = experiment: Antimicrobial activity against Staphylococcus aureus ATCC 25923 after 24 hrs by broth dilution method; format: functional; conditions: ATCC 25923, 24 h; summary of the method: as §2
Candida albicans [6] = experiment: Antimicrobial activity against Candida albicans after 48 hrs by broth dilution method; format: functional; summary of the method: as §2
Pseudomonas aeruginosa [7] = experiment: Antimicrobial activity against Pseudomonas aeruginosa ATCC 27853 at 100 ug/ml after 24 hrs by broth dilution method; format: functional, organism-based
Klebsiella pneumoniae [8] = experiment: Antimicrobial activity against Klebsiella pneumoniae at 100 ug/ml after 24 hrs by broth dilution method; format: functional, organism-based
Klebsiella pneumoniae [9] = experiment: Antimicrobial activity against Klebsiella pneumoniae after 24 hrs by disk diffusion method; format: functional; summary of the method: as §1
Pseudomonas aeruginosa [10] = experiment: Antimicrobial activity against Pseudomonas aeruginosa ATCC 27853 after 24 hrs by broth dilution method; format: functional; conditions: ATCC 27853, 24 h; summary of the method: as §2
Klebsiella pneumoniae [11] = experiment: Antimicrobial activity against Klebsiella pneumoniae after 24 hrs by broth dilution method
Pseudomonas aeruginosa [12] = experiment: Antimicrobial activity against Pseudomonas aeruginosa ATCC 27853 after 24 hrs by disk diffusion method; format: functional; summary of the method: as §1

SMILES | MIC (Escherichia coli [4]) [µg/mL] | MIC (Staphylococcus aureus [5]) [µg/mL] | MIC (Candida albicans [6]) [µg/mL] | MIC (Pseudomonas aeruginosa [10]) [µg/mL] | diameter of the inhibition zone (DIZ) (Escherichia coli [1]) [mm] | diameter of the inhibition zone (DIZ) (Staphylococcus aureus [2]) [mm] | diameter of the inhibition zone (DIZ) (Candida albicans [3]) [mm] | Activity (Pseudomonas aeruginosa [7]) | Activity (Klebsiella pneumoniae [8]) | Zone of inhibition (Escherichia coli [1]; Escherichia coli, ATCC 2522, 24 h) [mm] | diameter of the inhibition zone (DIZ) (Staphylococcus aureus [2]; Staphylococcus aureus, ATCC 25923, 24 h) [mm] | Zone of inhibition (Klebsiella pneumoniae [9]; Klebsiella pneumoniae, 24 h) [mm] | MIC (Klebsiella pneumoniae [11]) [µg/mL] | diameter of the inhibition zone (DIZ) (Pseudomonas aeruginosa [12]) [mm] | diameter of the inhibition zone (DIZ) (Klebsiella pneumoniae [9]) [mm]
O=C(O)c1cn(C2CC2)c2cc(N3CCNCC3)c(F)cc2c1=O [CIPROFLOXACIN] | 1.06 (≈ 3.2 µM) | 1.56 (≈ 4.71 µM) |  | 3.12 (≈ 9.43 µM) |  |  |  |  |  | 25 | 20 | 26 | 1.56 (≈ 4.71 µM) |  | 
O=C(/C=C/c1ccco1)c1ccc(Cl)[nH]1 | 12.5 (≈ 56.4 µM) | 25 (≈ 113 µM) | 100 (≈ 451 µM) |  | 16 | 15 | 10 | inactive | inactive |  |  |  |  |  | 
COc1ccc(/C=N/NC(=O)c2cc(Cl)c(Cl)[nH]2)cc1OC | 3.12 (≈ 9.13 µM) | 1.56 (≈ 4.56 µM) | 12.5 (≈ 36.5 µM) | 12.5 (≈ 36.5 µM) | 20 | 25 | 24 |  |  |  |  |  |  | 18 | 17
O=C(N/N=C/c1ccco1)c1cc(Cl)c(Cl)[nH]1 | 3.12 (≈ 11.5 µM) | 1.56 (≈ 5.73 µM) | 12.5 (≈ 45.9 µM) | 25 (≈ 91.9 µM) | 24 | 26 | 23 |  |  |  |  |  |  | 24 | 20

More lines, main results first:

MIC (Escherichia coli [4]) [µg/mL] | MIC (Staphylococcus aureus [5]) [µg/mL] | MIC (Candida albicans [6]) [µg/mL] | MIC (Pseudomonas aeruginosa [10]) [µg/mL] | SMILES | diameter of the inhibition zone (DIZ) (Escherichia coli [1]) [mm] | diameter of the inhibition zone (DIZ) (Staphylococcus aureus [2]) [mm] | diameter of the inhibition zone (DIZ) (Candida albicans [3]) [mm] | Activity (Pseudomonas aeruginosa [7]) | Activity (Klebsiella pneumoniae [8]) | Zone of inhibition (Escherichia coli [1]; Escherichia coli, ATCC 2522, 24 h) [mm] | diameter of the inhibition zone (DIZ) (Staphylococcus aureus [2]; Staphylococcus aureus, ATCC 25923, 24 h) [mm] | Zone of inhibition (Klebsiella pneumoniae [9]; Klebsiella pneumoniae, 24 h) [mm] | MIC (Klebsiella pneumoniae [11]) [µg/mL] | diameter of the inhibition zone (DIZ) (Pseudomonas aeruginosa [12]) [mm] | diameter of the inhibition zone (DIZ) (Klebsiella pneumoniae [9]) [mm]
50 (≈ 191 µM) | 25 (≈ 95.5 µM) | 100 (≈ 382 µM) |  | COc1ccc(/C=C/C(=O)c2ccc(Cl)[nH]2)cc1 | 10 | 17 | 14 | inactive | inactive |  |  |  |  |  | 
12.5 (≈ 42.2 µM) | 12.5 (≈ 42.2 µM) | 50 (≈ 169 µM) | 100 (≈ 338 µM) | COc1ccc(/C=C/C(=O)c2cc(Cl)c(Cl)[nH]2)cc1 | 13 | 20 | 12 |  |  |  |  |  |  | 17 | 18
25 (≈ 85.7 µM) | 25 (≈ 85.7 µM) | 100 (≈ 343 µM) |  | COc1ccc(/C=C/C(=O)c2ccc(Cl)[nH]2)cc1OC | 13 | 13 | 14 | inactive | inactive |  |  |  |  |  | 
